# Activity calls are given as the source filed them. The calls are words filed in the database; no cut-off is given here.
# Tests used:
# 518A2 [1] = assay: Induction of apoptosis in human 518A2 cells assessed as increase of caspase 9 activity at 5 uM after 8 to 12 hrs by luminometric assay; type: functional, cell-based
# Summary of the method: (§1)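 HL-60 and 518A2 cells treated with 5 µM compound and sampled at intervals from 1 to 24 h. Lysed in 50 mM Tris-HCl pH 7.4, 150 mM NaCl, 1% Triton X-100 with protease inhibitors for 15 min at 4 °C, spun at 800 g. Protein measured by Bradford. Caspase-3/7, -8 and -9 activities read with luminogenic peptide substrates; reported as relative luminescence.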
# HL-60 [2] = assay: Induction of apoptosis in human HL60 cells assessed as increase of caspase 8 activity at 5 uM after 4 to 24 hrs by luminometric assay; type: functional, cell-based; summary of the method: as §1
# HL-60 [3] = assay: Cytotoxicity against human HL60 cells after 72 hrs by MTT assay; type: functional, cell-based; details: HL-60, 72 h
# Summary of the method: (§2)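 MTT assay. Cells seeded and cultured 24 h, then exposed to compound for 24, 48 or 72 h. MTT added to a final 0.05% (HL-60, 518A2) or 0.1% (KB-V1, MCF-7) for 2 h. Formazan dissolved in 10% SDS/DMSO with 0.6% acetic acid; absorbance read at 570 nm against 630 nm background. Viability taken relative to untreated controls (100%). IC50 from concentration-response curves, mean ± SD of four independent experiments.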
# [4] = Cytotoxicity against human vinblastine-resistant KBV1 cells after 48 hrs by MTT assay; type: functional, cell-based; details: KB-V1, 48 h; summary of the method: as §2
# HL-60 [5] = assay: Cytotoxicity against human HL60 cells assessed as increase in ROS production at 5 uM after 24 hrs by NBT reduction assay relative to control; type: functional
# Summary of the method: (§3)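 NBT assay. HL-60 cells (0.5×10⁶/mL) or trypsinised 518A2 cells (5×10⁴/mL) pre-incubated 24 h at 37 °C, then given compound at a final 5 µM for 24 or 72 h. Medium removed; cells incubated with 0.1% NBT for 1 h (HL-60) or 4 h (518A2). Diformazan dissolved in 2 M KOH/DMSO; A630 read against 405 nm. Given as % of untreated controls; double quadruplicates.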
# HL-60 [6] = assay: Induction of apoptosis in human HL60 cells assessed as DNA ladder formation at 5 uM after 24 hrs by agarose gel electrophoresis; type: functional, cell-based
# Summary of the method: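 HL-60 cells incubated with 5 µM compound for 24 h, then examined for DNA ladder patterns.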
# [7] = Cytotoxicity against human vinblastine-resistant KBV1 cells after 72 hrs by MTT assay; type: functional, cell-based; details: KB-V1, 72 h; summary of the method: as §2
# HL-60 [8] = assay: Cytotoxicity against human HL60 cells after 24 hrs by MTT assay; type: functional, cell-based; details: HL-60, 24 h; summary of the method: as §2
# 518A2 [9] = assay: Induction of apoptosis in human 518A2 cells assessed as increase of caspase 3 activity at 5 uM measured up to 12 hrs by luminometric assay; type: functional, cell-based; summary of the method: as §1
# HL-60 [10] = assay: Induction of apoptosis in human HL60 cells assessed as increase of Bax mRNA expression at 5 uM up to 24 hrs by […] analysis; type: functional, cell-based
# [11] = Cytotoxicity against human vinblastine-resistant KBV1 cells after 72 hrs by MTT assay in presence of 24 mM ABC transporter inhibitor verapamil hydrochloride; type: functional, cell-based; details: KB-V1, 72 h, in the assay text read “24 uM” for “24 mM”
# Summary of the method: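 MTT viability assay on P-gp-overexpressing KB-V1/Vbl cells with 24 µM verapamil hydrochloride added before the compound; 72 h exposure. Formazan read at 570/630 nm relative to untreated controls. IC50 from concentration-response curves, mean ± SD of four independent experiments.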
# 518A2 [12] = assay: Induction of apoptosis in human 518A2 cells assessed as increase of ratio of Bax to Bcl-2 mRNA expression at 5 uM after 6 to 18 hrs by RT-PCR analysis; type: functional, cell-based
# Summary of the method: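 518A2 cells exposed to 5 µM compound for 6 h or 18 h. bax and bcl-2 mRNA quantified by real-time PCR, normalised to GAPDH, and expressed as the bax/bcl-2 ratio.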
# HL-60 [13] = assay: Cytotoxicity against human HL60 cells assessed as increase in ROS production at 5 uM after 72 hrs by NBT reduction assay relative to control; type: functional; summary of the method: as §3
# HL-60 [14] = assay: Induction of apoptosis in human HL60 cells assessed as increase of caspase 9 activity at 5 uM after 12 hrs by luminometric assay; type: functional, cell-based
# Summary of the method: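 HL-60 leukaemia cells were treated with test compound and sampled at intervals from 1 to 24 h. Protein was measured by Bradford. Caspase-9 (Caspase-Glo 8 for line 1) was read from a luminogenic peptide substrate as relative luminescence.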
# HL-60 [15] = assay: Induction of apoptosis in human HL60 cells assessed as increase of caspase 3 activity at 5 uM after 4 hrs by luminometric assay; type: functional, cell-based; summary of the method: as §1
# HL-60 [16] = assay: Induction of apoptosis in human HL60 cells assessed as increase of caspase 3 activity at 5 uM after 12 hrs by luminometric assay; type: functional, cell-based; summary of the method: as §1
# [17] = Cytotoxicity against human 518A2 cells after 48 hrs by MTT assay; type: functional, cell-based; details: 518A2, 48 h; summary of the method: as §2
# 518A2 [18] = assay: Induction of apoptosis in human 518A2 cells assessed as increase of caspase 8 activity at 5 uM measured up to 12 hrs by luminometric assay; type: functional, cell-based; summary of the method: as §1
# 518A2 [19] = assay: Induction of apoptosis in human 518A2 cells assessed as appearance of intact mitochondria in cytosol at 5 uM after 6 hrs using JC1 dye relative to control; type: functional
# Summary of the method: (§4)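 Mitochondrial membrane potential measured with JC-1. Cells exposed to 5 µM compound for 6 or 18 h, pelleted at 400 g, stained with 0.2× JC-1 at 37 °C for 15 min (HL-60) or 35 min (518A2), washed and resuspended in PBS. Red fluorescence (ex 585/em 590 nm) and green (ex 510/em 527 nm) read; red/green ratio relative to untreated controls (100%). Mean ± SD, four independent experiments.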
# 518A2 [20] = assay: Induction of apoptosis in human 518A2 cells assessed as appearance of intact mitochondria in cytosol at 5 uM after 18 hrs using JC1 dye relative to control; type: functional; summary of the method: as §4
# HL-60 [21] = assay: Cytotoxicity against human HL60 cells after 48 hrs by MTT assay; type: functional, cell-based; details: HL-60, 48 h; summary of the method: as §2
# [22] = Cytotoxicity against human 518A2 cells after 72 hrs by MTT assay; type: functional, cell-based; details: 518A2, 72 h; summary of the method: as §2
# 518A2 [23] = assay: Induction of apoptosis in human 518A2 cells assessed as increase of Bcl-2 mRNA expression at 5 uM up to 24 hrs by […] analysis; type: functional, cell-based
# [24] = Cytotoxicity against human 518A2 cells assessed as increase in ROS production at 5 uM after 24 hrs by NBT reduction assay relative to control; type: functional; summary of the method: as §3
# HL-60 [25] = assay: Induction of apoptosis in human HL60 cells assessed as appearance of intact mitochondria in cytosol at 5 uM after 6 hrs using JC1 dye relative to control; type: functional; summary of the method: as §4
# [26] = Cytotoxicity against human 518A2 cells after 24 hrs by MTT assay; type: functional, cell-based; details: 518A2, 24 h; summary of the method: as §2
# HL-60 [27] = assay: Induction of apoptosis in human HL60 cells assessed as appearance of intact mitochondria in cytosol at 5 uM after 18 hrs using JC1 dye relative to control; type: functional; summary of the method: as §4
# [28] = Cytotoxicity against human 518A2 cells assessed as increase in ROS production at 5 uM after 72 hrs by NBT reduction assay relative to control; type: functional; summary of the method: as §3
# [29] = Cytotoxicity against human vinblastine-resistant KBV1 cells after 24 hrs by MTT assay; type: functional, cell-based; details: KB-V1, 24 h; summary of the method: as §2
# HL-60 [30] = assay: Induction of apoptosis in human HL60 cells assessed as increase of Bcl-2 mRNA expression at 5 uM up to 24 hrs by […] analysis; type: functional, cell-based
compound,measurement,setting,value
COc1cccc2c1C(=O)c1c(O)c3c(c(O)c1C2=O)C[C@@](O)(C(=O)CO)C[C@@H]3O[C@H]1C[C@H](N)[C@H](O)[C@H](C)O1.Cl [DOXORUBICIN HYDROCHLORIDE],Activity,518A2 [1],Active
same,Activity,HL-60 [2],Active
same,IC50,HL-60 [3],80 nM
same,IC50,[4],35600 nM
same,Activity,HL-60 [5],2.8%
same,Activity,HL-60 [6],Active
same,IC50,[7],18300 nM
same,IC50,HL-60 [8],220 nM
same,Activity,518A2 [9],inactive
same,Activity,HL-60 [10],inactive
same,IC50,[11],1020 nM
same,Activity,518A2 [12],Active
same,Activity,HL-60 [13],5.6%
same,Activity,HL-60 [14],Active
same,Activity,HL-60 [15],Active
same,Activity,HL-60 [16],Active
same,IC50,[17],170 nM
same,Activity,518A2 [18],inactive
same,Activity,518A2 [19],98%
same,Activity,518A2 [20],74%
same,IC50,HL-60 [21],100 nM
same,IC50,[22],120 nM
same,Activity,518A2 [23],inactive
same,Activity,[24],2.5%
same,Activity,HL-60 [25],83%
same,IC50,[26],340 nM
same,Activity,HL-60 [27],28%
same,Activity,[28],15.4%
same,IC50,[29],59900 nM
same,Activity,HL-60 [30],Active

# From ChEMBL document CHEMBL1157852, “Modulation of doxorubicin activity in cancer cells by conjugation with fatty acyl and terpenyl hydrazones” (Eur J Med Chem, 2010)
